The subject of data set [1] is HCT-116. The data set is described as follows: Antiproliferative activity against human HCT116 cells after 24 to 72 hrs by SRB assay. The format is functional, cell-based. The essentials: (§1)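 Cells from ATCC were grown at 37 °C in 5% CO2, in RPMI 1640 (A549, HCT116, SNU-638) or DMEM (MDA-MB-231, SK-HEP-1, MRC5) with 10% FBS. They were seeded at 6 × 10^3 cells/well for 24 h, then exposed for 72 h. Cells were TCA-fixed, stained with 0.4% SRB, and read at 515 nm against day-zero plates. IC50 came from nonlinear regression, as means ± SD.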

For data set [2], the system named is HCT-116. The data set is described as follows: Antitumor activity against human HCT116 cells xenografted in BALB/c-nu mouse assessed as inhibition of tumor weight at 5 mg/kg, ip administered three times per week for 28 days measured post dosing relative to control. The format is functional. Particulars: HCT-116, ip, 672 h. Summed up:
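Nude mice bearing subcutaneous HCT116 flank tumors (2 × 10^6 cells) were randomized at ~200 mm3, five per group. Dosing was 2.5 or 5 mg/kg ip in saline/0.5% Tween 80, three times weekly for 28 days, with vehicle controls. Tumors were excised on day 28 and weighed; inhibition was expressed against the vehicle group.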

A short description of data set [3]: Inhibition of PI3K/Akt/mTOR in human HCT116 cells assessed as upregulation of PTEN at 10 to 30 uM after 24 hrs by Western blot analysis. The data set is classed as cell-based. Summed up: (§2)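 HCT116 cells (RPMI 1640, 10% FBS, 37 °C, 5% CO2) exposed to the compound for 24 h, then lysed in 2× SDS sample buffer with NaF and orthovanadate and boiled. BCA-normalised protein (10−30 μg) run on 6−15% SDS-PAGE and blotted to PVDF. Blocked in 5% BSA/PBS-Tween, probed for PI3K, PTEN, Akt and mTOR, and detected by ECL. Blots are representative of three determinations.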

In data set [4] the test system is HCT-116. As to the kind of experiment: Induction of apoptosis in human HCT116 cells assessed as activation of caspase 9 at 10 to 30 uM after 48 hrs by Western blot analysis. The data set is classed as functional, cell-based. The essentials: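 HCT116 cells were treated with the indicated concentrations for 48 h. Lysates were prepared in SDS sample buffer and 10–30 μg protein was separated by SDS-PAGE, blotted to PVDF and blocked in 5% BSA. Cleaved caspase-8, -9, -3 and PARP were detected by ECL.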

In data set [5] the test system is HCT-116. The data set is described as follows: Induction of autophagy in human HCT116 cells assessed as increase in LAMP1 expression at 30 uM at 24 hrs by Western blot analysis. The format is functional, cell-based.
In data set [6] the target is Cellular tumor antigen p53 (Homo sapiens) (UniProt P04637). As to the kind of experiment: Induction of p53 expression in human HCT116 cells after 24 hrs by Western blot analysis. The format is cell-based.
A short description of data set [7]: Toxicity in BALB/c-nu mouse xenografted with human HCT116 cells assessed as overt toxicity at 2.5 to 5 mg/kg, ip administered three times per week for 28 days measured during compound dosing relative to control. The data set is classed as organism-based. Particulars: in vivo, 672 h. Summed up: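 Nude mice carried subcutaneous flank HCT116 implants (2 × 10^6 cells in 200 μL medium). At about 200 mm3 they were randomised into groups of five. Compound at 2.5 or 5 mg/kg in saline with 0.5% Tween 80 was given ip three times weekly for 4 weeks; controls received vehicle. Body weight was monitored throughout for toxicity.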

A short description of data set [8]: Inhibition of PI3K/Akt/mTOR in human HCT116 cells assessed as suppression of mTOR phosphorylation at Ser2448 at 10 to 30 uM after 24 hrs by Western blot analysis. The format is cell-based. The essentials: as §2
The test system of the next data set is Mus musculus. The data set is described as follows: Induction of PARP cleavage in human HCT116 cells xenografted in BALB/c-nu mouse at 2.5 to 5 mg/kg, ip administered three times per week for 28 days measured post dosing by Western blot analysis. The data set is classed as functional, organism-based. Summed up: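 Excised xenograft tumors (2.5 or 5 mg/kg ip, three times weekly for 28 days) were frozen. Portions were thawed on ice and homogenized in Complete Lysis Buffer, then protein was quantified. Cleaved PARP was detected by Western blot with β-actin as internal standard; blots shown are representative of three determinations.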

Data set [9] has as its system HCT-116. As to the kind of experiment: Induction of autophagy in human HCT116 cells assessed as vacuole formation in cytoplasm at 20 uM by inverted phase contrast microscopy relative to control. The data set is classed as functional, cell-based. Summed up: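 HCT116 cells were exposed to 20 μM compound or vehicle. Cytoplasmic vacuoles were inspected and photographed under an inverted phase-contrast microscope at 100×.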

For another data set, the system named is MRC5. The data set is described as follows: Antiproliferative activity against human MRC5 cells after 24 to 72 hrs by SRB assay. The data set is classed as cell-based. Summed up: as §1
Data set [10] deals with HCT-116. The data set is described as follows: Growth inhibition of human HCT116 cells at 5 to 40 uM in presence of autophagy inhibitor 3-MA after 48 hrs by SRB assay. The format is functional, cell-based. The essentials:
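SRB proliferation assay on HCT116 cells given graded concentrations for 48 h with or without 2 mM 3-MA. Cells were TCA-fixed, stained with 0.4% SRB, solubilized in 10 mM Tris pH 10.0 and read at 515 nm. Growth was normalized to day-zero and vehicle wells. Means ± SD, n = 3.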

Data set [11] has as its system HCT-116. The data set is described as follows: Induction of autophagy in human HCT116 cells assessed as accumulation of LC3-2 at 20 uM after 24 hrs in presence of bafilomycin A1 by Western blot analysis. The format is functional, cell-based. Summed up: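 HCT116 cells were exposed 24 h to 20 μM compound, 2.5 nM bafilomycin A1, or both together. LC3-II was measured by Western blot with β-actin as internal standard. Blots are representative of three separate determinations.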

Data set [12] has as its target Cellular tumor antigen p53 (Homo sapiens) (UniProt P04637). The data set is described as follows: Induction of p53 expression in human HCT116 cells assessed as increase in p21 levels after 24 hrs by Western blot analysis. The format is cell-based.
The subject of data set [13] is HCT-116. As to the kind of experiment: Induction of autophagy in human HCT116 cells assessed as accumulation of LC3-2 at 30 uM after 24 hrs in presence of autophagy inhibitor 3-MA by Western blot analysis. The data set is classed as functional, cell-based. The essentials:
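HCT116 cells were pretreated 1 h with 2 mM 3-MA, then given 30 μM compound for a further 24 h. Whole-cell lysates were immunoblotted for LC3-II and cleaved PARP, with β-actin as loading standard and ECL detection. Blots are representative of three separate determinations.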

The next data set has as its system SNU-638. As to the kind of experiment: Antiproliferative activity against human SNU638 cells after 24 to 72 hrs by SRB assay. The data set is classed as functional, cell-based. The essentials:
as §1

The subject of data set [14] is HCT-116. As to the kind of experiment: Induction of apoptosis in human HCT116 cells at 10 uM after 48 hrs by Annexin V-FITC/propidium iodide staining based flow cytometry. The format is functional. Summed up: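 HCT116 cells were treated 48 h, then resuspended in binding buffer at 1 × 10^6 cells/mL. They were stained with annexin V-FITC and PI for 20 min at room temperature in the dark, diluted and analyzed immediately by flow cytometry for annexin V-positive cells. n = 3.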

The test system of data set [15] is HCT-116. As to the kind of experiment: Cell cycle arrest in human HCT116 cells assessed as accumulation at subG1 phase at 10 uM after 48 hrs by propidium iodide staining based flow cytometry. The format is functional.
In a further data set the test system is A549. As to the kind of experiment: Antiproliferative activity against human A549 cells after 24 to 72 hrs by SRB assay. The format is functional, cell-based. Summed up: as §1

Activity calls are given as the source filed them. The calls are words filed in the database; no cut-off is given here.

Cellular tumor antigen p53 (Homo sapiens), sequence (P04637 whole entry, looked up): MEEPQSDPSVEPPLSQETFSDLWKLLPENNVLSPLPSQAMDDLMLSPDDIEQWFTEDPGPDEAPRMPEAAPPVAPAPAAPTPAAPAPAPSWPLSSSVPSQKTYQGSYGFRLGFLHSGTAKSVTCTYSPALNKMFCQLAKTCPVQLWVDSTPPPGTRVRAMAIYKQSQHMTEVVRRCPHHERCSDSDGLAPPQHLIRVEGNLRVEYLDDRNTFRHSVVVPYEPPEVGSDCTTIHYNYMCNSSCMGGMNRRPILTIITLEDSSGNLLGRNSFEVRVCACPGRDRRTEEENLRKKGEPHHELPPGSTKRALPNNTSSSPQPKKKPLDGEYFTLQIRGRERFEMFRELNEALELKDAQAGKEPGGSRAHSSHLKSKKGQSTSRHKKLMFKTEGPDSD

For `C[C@H]1CC[C@@]2(OC1)O[C@H]1C[C@H]3[C@@H]4CC=C5C[C@@H](O)C[C@@H](O[C@@H]6O[C@H](C)[C@H](O)[C@H](O[C@@H]7OC[C@@H](O)[C@H](O)[C@H]7O)[C@H]6O[C@@H]6O[C@H](CO)[C@@H](O)[C@H](O)[C@H]6O)[C@]5(C)[C@H]4CC[C@]3(C)[C@H]1[C@@H]2C`, the IC50 with HCT-116 [1] turned out to be 13.8 µM; in the data set with MRC5, 82 µM; with SNU-638 it was 14.8 µM; with A549, 26 µM. For the same molecule, in the data set with HCT-116 [2], the inhibition in vivo at 5 mg/kg came out at 56.6%. The inhibition result in data set [3] and in [8] was “Active” in each case. The result in the data set on HCT-116 [4], in the data set on HCT-116 [5], in the data set on Mus musculus, in the data set with HCT-116 [9] and in the data set on HCT-116 [11] was Active. Besides, the Activity result is “Dose-dependent effect” in data set [6]; “Non-Toxic” in [7]; “Dose-dependent effect” in data set [12]; 13.42% with HCT-116 [14]; 5.52% in the data set on HCT-116 [15]. Further, the “growth inhibition (GI)” value in the data set on HCT-116 [10] was “Active”. Further, in the data set on HCT-116 [13], the result was inactive.

The record behind these values is ChEMBL document CHEMBL4477197, “Antitumor Activity of Spicatoside A by Modulation of Autophagy and Apoptosis in Human Colorectal Cancer Cells” (J Nat Prod, 2016).
